Assay results taken from ChEMBL document CHEMBL2163325, “Discovery of phosphoinositide 3-kinases (PI3K) p110β isoform inhibitor 4-[2-hydroxyethyl(1-naphthylmethyl)amino]-6-[(2S)-2-methylmorpholin-4-yl]-1H-pyrimidin-2-one, an effective antithrombotic agent without associated bleeding and insulin resistance” (Bioorg Med Chem Lett, 2012).
≈ marks a conversion by molar mass, not a printed value.

Experiments:
[1] = target: T1, A-type voltage-gated potassium channel KCND3 (Homo sapiens, UniProt Q9UK17); test: Inhibition of human KV4.3 expressed in CHO cells at 31.6 uM by patch clamp assay; format: cell-based
T1 sequence (Q9UK17 whole entry): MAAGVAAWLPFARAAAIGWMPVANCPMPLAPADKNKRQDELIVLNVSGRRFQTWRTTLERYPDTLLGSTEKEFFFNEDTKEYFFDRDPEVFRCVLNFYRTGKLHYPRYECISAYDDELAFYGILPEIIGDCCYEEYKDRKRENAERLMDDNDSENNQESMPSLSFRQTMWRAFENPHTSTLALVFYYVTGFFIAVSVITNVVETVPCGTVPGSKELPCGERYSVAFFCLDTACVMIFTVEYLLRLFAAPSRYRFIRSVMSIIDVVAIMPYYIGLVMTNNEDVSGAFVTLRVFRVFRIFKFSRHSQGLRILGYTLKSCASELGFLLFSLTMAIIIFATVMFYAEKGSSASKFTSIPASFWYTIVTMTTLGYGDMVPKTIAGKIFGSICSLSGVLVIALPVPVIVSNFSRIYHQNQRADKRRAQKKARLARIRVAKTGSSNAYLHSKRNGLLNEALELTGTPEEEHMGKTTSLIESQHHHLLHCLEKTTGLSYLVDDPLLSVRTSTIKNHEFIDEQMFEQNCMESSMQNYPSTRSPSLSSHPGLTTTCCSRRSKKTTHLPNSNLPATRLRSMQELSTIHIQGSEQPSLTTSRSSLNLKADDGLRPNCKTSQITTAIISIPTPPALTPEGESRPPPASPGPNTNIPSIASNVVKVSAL

Rattus norvegicus = test: Toxicity in overnight fasted Sprague-Dawley rat assessed as induction of insulin resistance at 0.2 to 1.6 ug/kg/min administered as infusion for 30 mins; settings: in vivo, iv, 0.5 h
Canis familiaris [2] = test: Antithrombotic activity in Beagle dog assessed as concentration required to increase bleeding time by 2 fold at 15.8 to 591.8 ug/kg, iv administered as bolus infusion for 1 min followed by 8.7 to 378.7 ug/kg/min, iv administered as continuous infusion for 29 mins measured up to 15 mins; format: functional, Canis lupus familiaris
Procedure, shortened: (§1)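 Anaesthetized, intubated, ventilated beagles (N = 2). Femoral artery intima damaged and flow reduced to give cyclic flow reductions. Control period vehicle iv (30% cyclodextrin). Then 5 ascending 30-min periods, each a bolus over 1 min plus continuous infusion for 29 min. Tongue incision bleeding time from 15 min, capped at 15 min. Blood at 20 min for ex vivo aggregation and plasma level. EC50 fitted sigmoidally; EC_BT:2 from an exponential fit.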

[3] = Lipophilicity, log D of the compound at pH 7.4 by HPLC analysis; format: physicochemical; settings: buffer
Procedure, shortened: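 LogD measured at pH 7.4 by HPLC.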

Cytochrome P450 2C9 = Cytochrome P450 2C9 (Homo sapiens, UniProt P11712); test: Inhibition of CYP2C9; format: ADME
Canis familiaris [4] = test: Ex-vivo antiplatelet activity in iv dosed Beagle dog whole blood assessed as inhibition of ADP-induced platelet aggregation administered as bolus infusion for 1 min followed by continuous infusion for 29 mins; format: functional, organism-based; settings: Canis lupus familiaris; procedure, shortened: as §1
[5] = target: Voltage-gated inwardly rectifying potassium channel KCNH2 (Homo sapiens, UniProt Q12809); test: Inhibition of human ERG expressed in CHO cells at 31.6 uM by patch clamp assay; format: cell-based
[6] = Antiplatelet activity in Beagle dog whole blood assessed as inhibition of ADP-induced platelet aggregation by impedance aggregometry; format: functional, tissue-based; settings: Canis lupus familiaris
Procedure, shortened: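 Citrated whole blood drawn by venipuncture from healthy human donors or beagle dogs, sodium citrate at 11 mM final in blood. ADP-induced aggregation read by Multiplate impedance aggregometry. N > 3.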

[7] = Antiplatelet activity in human platelet rich plasma assessed as inhibition of collagen-induced platelet aggregation by light transmission aggregometry; format: functional
Procedure, shortened: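 Healthy-donor blood drawn by venipuncture into sodium citrate (11 mM final in blood), then platelet rich plasma prepared. Collagen-induced aggregation measured by light transmission aggregometry, either in an aggregometer or in an in-house 96-well plate format.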

[8] = target: T2, Phosphatidylinositol 4,5-bisphosphate 3-kinase catalytic subunit beta isoform (Homo sapiens, UniProt P42338); test: Inhibition of human PI3K p110beta-mediated AKT phosphorylation at Ser473 in MDA-MB-468 cells after 2 hrs by fluorescence microplate cytometric analysis; format: cell-based
Procedure, shortened: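 MDA-MB-468 cells kept in DMEM with 10% heat-inactivated FCS and L-glutamine. Seeded at 1500 cells/well, incubated overnight at 37 °C, 5% CO2. Exposed to compound for 2 h. Ser473 phospho-Akt detected with a specific antibody by laser scanning fluorescence microplate cytometry.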

[9] = Clearance in fasted Beagle dog at 1 umol/kg, iv and 2 umol/kg, po; format: ADME, organism-based, Canis lupus familiaris; settings: in vivo
Procedure, shortened: (§2)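 Fasted male Beagle dogs, iv and po (N = 2 per route). Parameters derived by noncompartmental analysis of plasma concentrations.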

[10] = target: Sodium channel protein type 5 subunit alpha (Homo sapiens, UniProt Q14524); test: Inhibition of human NaV1.5 expressed in CHO cells at 31.6 uM by patch clamp assay; format: cell-based
[11] = Toxicity in human adipocytes assessed as inhibition of insulin-induced glucose uptake at 3 to 40 uM; format: cell-based; settings: adipocyte
[12] = target: Voltage-gated potassium channel, IKs; KCNQ1(Kv7.1)/KCNE1(MinK) (Homo sapiens, UniProt P51787+P15382); test: Inhibition of human IKs expressed in CHO cells at 31.6 uM by patch clamp assay; format: cell-based
[13] = Solubility of the compound in HBSS buffer at pH 7.4 by LC-MS analysis; format: physicochemical
[14] = Oral bioavailability in fasted Beagle dog at 2 umol/kg; format: ADME, organism-based, Canis lupus familiaris; settings: in vivo; procedure, shortened: as §2
[15] = target: Phosphatidylinositol 4,5-bisphosphate 3-kinase catalytic subunit gamma isoform (Homo sapiens, UniProt P48736); test: Inhibition of human recombinant His6-tagged PI3K […] expressed in baculovirus infected cells using DiC8-PI(4,5)P2 as substrate after 20 mins by AlphaScreen assay
[16] = target: Voltage-dependent L-type calcium channel subunit alpha-1C (Homo sapiens, UniProt Q13936); test: Inhibition of human CaV1.2 expressed in CHO cells at 31.6 uM by patch clamp assay; format: cell-based
Homo sapiens = organism: Homo sapiens; test: Selectivity ratio of IC50 for human PI3K p110alpha to IC50 for human PI3K p110beta
[17] = target: T2, Phosphatidylinositol 4,5-bisphosphate 3-kinase catalytic subunit beta isoform; test: Inhibition of human recombinant His6-tagged PI3K p110beta expressed in baculovirus infected cells using DiC8-PI(4,5)P2 as substrate after 20 mins by AlphaScreen assay
[18] = target: Phosphatidylinositol 4,5-bisphosphate 3-kinase catalytic subunit alpha isoform (Homo sapiens, UniProt P42336); test: Inhibition of human recombinant His6-tagged PI3K p110alpha expressed in baculovirus infected cells using DiC8-PI(4,5)P2 as substrate after 20 mins by AlphaScreen assay
[19] = Half life in human liver microsomes at 2 uM; format: ADME, Microsome
Liver microsomes = test: Drug metabolism in human liver microsomes assessed as reactive metabolite formation after 30 mins in presence of glutathione relative to clozapine; format: ADME, Microsome; settings: 0.5 h
Procedure, shortened: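 Incubation with human liver microsomes (1 mg/mL) plus glutathione for 30 min. Summed glutathione-adduct peak areas divided by the major adduct peak area of clozapine control (average, N = 3). Ratio >1 ranked high, 0.25–1 medium, <0.25 low.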

T2 sequence (P42338 whole entry, canonical isoform): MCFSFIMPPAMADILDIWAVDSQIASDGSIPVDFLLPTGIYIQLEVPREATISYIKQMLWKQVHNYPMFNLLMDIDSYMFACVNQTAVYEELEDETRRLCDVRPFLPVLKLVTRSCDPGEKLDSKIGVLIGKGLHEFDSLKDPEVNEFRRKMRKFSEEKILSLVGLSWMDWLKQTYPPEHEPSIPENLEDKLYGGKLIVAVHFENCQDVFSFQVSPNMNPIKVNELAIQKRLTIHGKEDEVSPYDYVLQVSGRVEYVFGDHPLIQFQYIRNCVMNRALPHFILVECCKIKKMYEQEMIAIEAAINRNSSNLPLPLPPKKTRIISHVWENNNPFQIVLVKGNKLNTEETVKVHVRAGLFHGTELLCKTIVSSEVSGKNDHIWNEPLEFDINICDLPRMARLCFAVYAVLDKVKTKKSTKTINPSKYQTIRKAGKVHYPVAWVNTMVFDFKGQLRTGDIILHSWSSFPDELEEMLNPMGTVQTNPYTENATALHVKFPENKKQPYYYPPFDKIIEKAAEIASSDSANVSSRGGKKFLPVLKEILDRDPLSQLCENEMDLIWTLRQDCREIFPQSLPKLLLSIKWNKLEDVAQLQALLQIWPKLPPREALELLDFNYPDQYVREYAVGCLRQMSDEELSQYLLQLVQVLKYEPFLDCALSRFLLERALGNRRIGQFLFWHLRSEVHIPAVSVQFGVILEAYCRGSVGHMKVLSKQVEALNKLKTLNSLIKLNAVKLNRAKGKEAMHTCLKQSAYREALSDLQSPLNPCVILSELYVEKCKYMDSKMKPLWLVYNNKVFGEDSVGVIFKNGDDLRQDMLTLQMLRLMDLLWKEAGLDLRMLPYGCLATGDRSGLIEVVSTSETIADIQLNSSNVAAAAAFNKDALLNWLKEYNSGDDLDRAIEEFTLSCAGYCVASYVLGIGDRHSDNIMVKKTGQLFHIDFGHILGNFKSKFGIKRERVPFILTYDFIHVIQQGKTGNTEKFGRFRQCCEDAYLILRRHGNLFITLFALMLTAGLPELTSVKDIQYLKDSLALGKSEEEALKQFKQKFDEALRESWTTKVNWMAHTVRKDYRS
Phosphatidylinositol 4,5-bisphosphate 3-kinase catalytic subunit gamma isoform, sequence (P48736 whole entry, canonical isoform): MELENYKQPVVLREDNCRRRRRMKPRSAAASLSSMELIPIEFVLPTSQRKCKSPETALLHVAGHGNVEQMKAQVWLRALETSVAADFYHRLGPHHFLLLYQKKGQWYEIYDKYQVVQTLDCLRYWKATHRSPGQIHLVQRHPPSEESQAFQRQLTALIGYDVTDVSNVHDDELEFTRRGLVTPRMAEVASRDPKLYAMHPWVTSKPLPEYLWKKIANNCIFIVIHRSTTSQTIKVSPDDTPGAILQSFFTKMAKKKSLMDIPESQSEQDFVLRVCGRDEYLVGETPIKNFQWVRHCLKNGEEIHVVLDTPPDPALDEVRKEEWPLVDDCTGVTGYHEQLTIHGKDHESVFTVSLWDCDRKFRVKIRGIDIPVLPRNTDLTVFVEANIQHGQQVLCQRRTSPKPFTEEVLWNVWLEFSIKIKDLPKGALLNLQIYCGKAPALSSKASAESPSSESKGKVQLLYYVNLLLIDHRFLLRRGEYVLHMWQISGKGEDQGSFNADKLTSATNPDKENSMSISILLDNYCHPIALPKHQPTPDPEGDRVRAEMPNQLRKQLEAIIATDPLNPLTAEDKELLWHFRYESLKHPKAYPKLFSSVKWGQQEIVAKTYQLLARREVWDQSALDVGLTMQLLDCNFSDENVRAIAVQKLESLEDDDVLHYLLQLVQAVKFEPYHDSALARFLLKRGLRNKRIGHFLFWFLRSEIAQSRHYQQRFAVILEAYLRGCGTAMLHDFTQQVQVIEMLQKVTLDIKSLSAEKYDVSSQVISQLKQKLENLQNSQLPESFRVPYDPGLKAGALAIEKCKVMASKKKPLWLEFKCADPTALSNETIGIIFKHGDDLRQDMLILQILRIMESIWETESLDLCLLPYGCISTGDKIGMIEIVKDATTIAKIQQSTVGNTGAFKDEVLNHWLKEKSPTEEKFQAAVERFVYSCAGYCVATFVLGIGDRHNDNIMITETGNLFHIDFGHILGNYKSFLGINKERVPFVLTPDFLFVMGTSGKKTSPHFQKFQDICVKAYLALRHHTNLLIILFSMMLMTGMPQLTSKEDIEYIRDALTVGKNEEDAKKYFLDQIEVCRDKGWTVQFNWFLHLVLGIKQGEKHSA
Sodium channel protein type 5 subunit alpha, sequence (Q14524 whole entry): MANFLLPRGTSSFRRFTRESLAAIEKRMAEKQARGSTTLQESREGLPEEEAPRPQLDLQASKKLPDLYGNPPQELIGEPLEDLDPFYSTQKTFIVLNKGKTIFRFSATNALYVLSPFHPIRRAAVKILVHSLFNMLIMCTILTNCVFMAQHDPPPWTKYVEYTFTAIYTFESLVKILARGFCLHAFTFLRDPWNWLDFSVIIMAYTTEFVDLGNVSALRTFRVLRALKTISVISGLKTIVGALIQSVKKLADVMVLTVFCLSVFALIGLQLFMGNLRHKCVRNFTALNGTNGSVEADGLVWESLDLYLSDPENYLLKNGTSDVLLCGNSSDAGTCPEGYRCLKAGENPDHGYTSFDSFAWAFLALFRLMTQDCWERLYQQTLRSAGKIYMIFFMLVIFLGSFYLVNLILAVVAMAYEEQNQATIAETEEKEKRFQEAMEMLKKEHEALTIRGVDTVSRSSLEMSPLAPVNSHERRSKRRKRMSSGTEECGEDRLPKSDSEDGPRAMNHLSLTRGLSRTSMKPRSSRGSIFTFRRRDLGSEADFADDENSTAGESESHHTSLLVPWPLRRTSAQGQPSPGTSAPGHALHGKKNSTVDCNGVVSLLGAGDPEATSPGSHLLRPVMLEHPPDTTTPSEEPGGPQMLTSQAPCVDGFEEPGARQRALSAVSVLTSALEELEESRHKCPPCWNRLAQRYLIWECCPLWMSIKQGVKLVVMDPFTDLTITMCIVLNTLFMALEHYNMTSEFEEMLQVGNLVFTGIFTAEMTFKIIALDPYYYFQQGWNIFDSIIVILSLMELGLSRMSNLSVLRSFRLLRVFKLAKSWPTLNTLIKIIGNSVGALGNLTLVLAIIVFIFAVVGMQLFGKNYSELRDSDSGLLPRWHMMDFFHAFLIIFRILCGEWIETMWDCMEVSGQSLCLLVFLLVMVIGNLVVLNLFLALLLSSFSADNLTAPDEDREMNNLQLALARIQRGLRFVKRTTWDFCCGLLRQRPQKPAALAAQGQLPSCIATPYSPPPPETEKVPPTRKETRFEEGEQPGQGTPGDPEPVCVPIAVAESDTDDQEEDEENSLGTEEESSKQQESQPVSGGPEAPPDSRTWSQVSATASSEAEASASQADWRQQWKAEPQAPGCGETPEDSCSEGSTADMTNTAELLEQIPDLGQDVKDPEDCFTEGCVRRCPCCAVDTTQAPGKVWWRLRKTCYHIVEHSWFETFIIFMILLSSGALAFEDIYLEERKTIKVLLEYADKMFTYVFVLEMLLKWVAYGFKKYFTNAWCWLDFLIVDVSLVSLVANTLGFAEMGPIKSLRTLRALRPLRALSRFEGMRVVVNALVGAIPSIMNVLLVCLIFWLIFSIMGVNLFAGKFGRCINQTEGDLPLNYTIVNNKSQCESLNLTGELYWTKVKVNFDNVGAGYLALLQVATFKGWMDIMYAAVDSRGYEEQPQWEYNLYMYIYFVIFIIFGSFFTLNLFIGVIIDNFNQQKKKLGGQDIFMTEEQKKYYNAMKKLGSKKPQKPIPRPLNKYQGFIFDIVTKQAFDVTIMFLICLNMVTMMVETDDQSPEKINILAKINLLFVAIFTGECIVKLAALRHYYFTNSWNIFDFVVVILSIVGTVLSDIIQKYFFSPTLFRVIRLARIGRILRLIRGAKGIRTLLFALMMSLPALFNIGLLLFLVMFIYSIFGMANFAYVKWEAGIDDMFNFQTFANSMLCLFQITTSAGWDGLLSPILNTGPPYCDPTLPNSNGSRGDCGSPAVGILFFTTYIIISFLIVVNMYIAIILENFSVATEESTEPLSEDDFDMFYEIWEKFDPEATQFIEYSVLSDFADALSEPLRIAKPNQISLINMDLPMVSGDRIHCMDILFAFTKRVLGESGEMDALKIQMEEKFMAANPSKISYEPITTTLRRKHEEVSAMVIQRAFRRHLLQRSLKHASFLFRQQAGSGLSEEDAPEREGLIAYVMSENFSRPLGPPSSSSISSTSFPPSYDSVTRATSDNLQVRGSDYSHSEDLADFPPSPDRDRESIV
Cytochrome P450 2C9, sequence (P11712 whole entry, the tested form may be a part): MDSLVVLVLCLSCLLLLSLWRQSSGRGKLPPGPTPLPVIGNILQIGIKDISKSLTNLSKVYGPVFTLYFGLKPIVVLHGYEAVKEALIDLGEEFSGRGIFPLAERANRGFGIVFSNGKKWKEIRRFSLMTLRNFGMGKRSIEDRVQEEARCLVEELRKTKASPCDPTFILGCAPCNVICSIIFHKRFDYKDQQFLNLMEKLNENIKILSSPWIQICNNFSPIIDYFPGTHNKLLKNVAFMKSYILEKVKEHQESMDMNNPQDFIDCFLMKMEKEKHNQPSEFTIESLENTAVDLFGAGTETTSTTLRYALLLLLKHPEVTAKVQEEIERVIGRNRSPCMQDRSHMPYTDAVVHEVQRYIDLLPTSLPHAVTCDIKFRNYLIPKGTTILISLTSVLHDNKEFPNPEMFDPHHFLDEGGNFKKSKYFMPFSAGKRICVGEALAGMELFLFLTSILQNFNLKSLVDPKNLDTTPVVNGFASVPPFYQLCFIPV

- inhibition (INH) [1]: Not Active
- logD [3]: 1.9
- IC50 (Cytochrome P450 2C9): 4000 nM
- EC50 (Canis familiaris [4]): 1100 nM
- IC50 [6]: 3800 nM
- IC50 [7]: 400 nM
- IC50 [8]: 195 nM
- clearance [9]: 18 mL/min/kg
- inhibition (INH) [12]: Not Active
- solubility [13]: 100 µM (≈ 39.4 µg/mL)
- bioavailability [14]: 25%
- IC50 [15]: 97400 nM
- Ratio IC50 (Homo sapiens): > 700
- IC50 [17]: 38 nM
- IC50 [18]: 27200 nM
- half-life at 2 µM [19]: > 2.88 h
- Drug metabolism (Liver microsomes): Not Active
Compound: C[C@H]1CN(c2cc(N(CCO)Cc3cccc4ccccc34)[nH]c(=O)n2)CCO1
- Activity (Rattus norvegicus): Non-toxic
- Activity (Canis familiaris [2]): 14.8 µM
- inhibition (Canis familiaris [4]): Dose-dependent effect
- inhibition (INH) [5]: Not Active
- inhibition (INH) [10]: Not Active
- Activity [11]: Non-toxic
- inhibition (INH) [16]: Not Active
